5HT1a ag: agonists of human 5-HT1a serotonin receptor; P08908; CHO 5-HT1a Ga15 NFAT-bla reporter, FRET ratio; 0% basal, 100% maximal reference agonist; activation, % at 10 µM; 0.56% of 65,000 active; AID 567;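 active = activation above the screen-wide mean activation plus 3 SD, cut at about 19% in these data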
Target sequence (P08908 whole entry, looked up): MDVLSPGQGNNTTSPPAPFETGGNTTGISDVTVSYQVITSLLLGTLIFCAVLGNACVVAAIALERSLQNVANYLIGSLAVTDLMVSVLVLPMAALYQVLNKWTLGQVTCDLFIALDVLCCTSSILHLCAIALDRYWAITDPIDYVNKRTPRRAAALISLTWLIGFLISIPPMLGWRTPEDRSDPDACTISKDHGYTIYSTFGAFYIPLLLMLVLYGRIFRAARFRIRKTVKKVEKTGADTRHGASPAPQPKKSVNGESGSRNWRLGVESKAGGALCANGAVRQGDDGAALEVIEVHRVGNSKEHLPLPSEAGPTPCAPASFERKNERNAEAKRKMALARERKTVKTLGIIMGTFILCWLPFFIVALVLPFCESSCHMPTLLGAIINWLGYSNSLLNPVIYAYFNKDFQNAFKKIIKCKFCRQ
HTR1E agonist: activates the human 5-HT1E serotonin receptor | P28566 | CHO 5-HT1E Ga15 NFAT-bla reporter, FRET; 0% DMSO wells, 100% control agonist wells | 0.69% of 65,000 active | AID 574 | activation, % at 6 µM;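 active = activation above a set limit, the screen-wide mean activation plus 3 SD, cut at about 8.5% in these data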
5HT1E antag: 5-HT1E (human) receptor antagonism | inhibition, % at 6 µM | AID 571 | 0.99% of 65,000 active | CHO 5-HT1E Ga15 NFAT-bla reporter, FRET, antagonist;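 active = inhibition above a set limit, the mean inhibition across every tested compound plus 3 SD, cut at about 29% in these data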;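 note: signal is the 460 over 535 nm emission ratio of beta-lactamase substrate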
S1P1 ag pot: activates or potentiates agonism at human S1P1 receptor | P21453 | S1P1 CRE-bla cells, forskolin, beta-lactamase FRET, potentiator mode; S1P1 agonist co-added at EC20, 2 nM; 100% = saturating reference agonist, 0% = basal | activation, % at 9.5 µM | 0.57% of 56,000 active;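 active = activation above a cutoff set at the mean activation of all tested compounds plus 3 SD, cut at about 54% in these data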;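 note: forskolin at 4 µM as EC80 and the EC20 agonist is SEW2871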
S1P3 ag: agonists of human S1P3 receptor; Q99500; S1P3 NFAT-BLA reporter cells, agonism, FRET ratio; relative to 1 µM S1P, basal subtracted; activation, % at 4.5 µM; 0.1% of 60,000 active; AID 373;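 active = activation above the screen-wide mean plus 3 SD, cut at about 4.5% in these data, passing the limit was not always enough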
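Measure – % activation relative to 1 µM S1P (100%), per plate · System – stable CHO line with human S1P3, Gα16, NFAT-BLA reporter · Timing – cells plated overnight, compound 4 h 37 °C, substrate 2 h RT · Technique – fluorescent BLA substrate, ex 405 nm, em 460/535 nm ratio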
5HT1a antag: blocks the human serotonin 5-HT1a receptor; P08908; CHO 5-HT1a Ga15 NFAT-bla reporter, antagonist mode; inhibition, % at 10 µM; 0.68% of 62,000 active; AID 612;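 active = inhibition above the mean of all tested compounds plus 3 SD, cut at about 43% in these data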;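 note: receptor stimulated by 5-CT agonist at 100 nM near EC80; beta-lactamase reporter measured by ratiometric fluorescence of a cleavable substrate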
Numbers stand for hits; 0 = inactive; - = not tested or not shown. Most compounds without a hit are left out; they make up all but 3% or so of the library.

SMILES	5HT1a ag	HTR1E agonist	5HT1E antag	S1P1 ag pot	S1P3 ag	5HT1a antag
Nc1c(C(=O)NC2CCCC2)c2nc3ccccc3nc2n1CC1CCCO1 (stereo unspecified)	28.1	0	0	0	8.2	0
CC(C)[C@H]1C(=O)N2CCC[C@H]2[C@]2(O)O[C@](NC(=O)[C@@H]3C=C4c5cccc6[nH]cc(c56)C[C@H]4N(C)C3)(C(C)C)C(=O)N12	102	0	0	0	0	-
COc1ccc(CCn2c(O)c(C=NCCCN(C)C)c(=O)[nH]c2=O)cc1OC	0	0	0	0	0	0
COCCCn1c(N)c(C(=O)NCCC(C)C)c2nc3ccccc3nc21	34	12	0	0	10	0
CN1CCC2(CC1)NC(=O)C1=C(CN(C)CC1)N2	0	0	0	0	0	0
Cn1c(O)c(C(=NCCN2CCCCC2)c2ccccc2Cl)c(=O)n(C)c1=O	0	0	0	0	0	43
COc1ccccc1N1CCN(Cc2cccc(OC)c2O)CC1	0	13	0	-	0	0
CCn1nc(-c2cccs2)nc2c(=O)n(C)c(=O)nc1-2	0	0	96	96	0	82
CC(=O)c1cccc(OCC(O)CN2CC=C(c3ccccc3)CC2)c1 (stereo unspecified)	0	0	0	0	0	65.4
c1ccc2c(CN3CCCCCCC3)c[nH]c2c1	0	0	0	-	0	0
O=C1CC(=O)N(c2ccc(Cl)cc2Cl)C(=O)N1	0	0	0	0	0	0
COc1ccccc1N1CCN(Cc2ccc(Br)s2)CC1	0	0	0	0	0	44.2
COc1ccc(Cn2c(N)c(C(=O)NCc3ccco3)c3nc4ccccc4nc32)cc1OC	0	0	0	0	0	0
Cc1[nH]c2c(Cl)cccc2c1CCN	0	71	0	0	0	0
CN1CC=C(c2c[nH]c3ccccc23)CC1	0	106	0	0	0	0
CCCSc1nc(O)c(CC)c(=O)n1C(C)CC (stereo unspecified)	0	0	0	0	0	0
O=c1[nH]c(=O)n(Cc2ccccc2)c(O)c1C=NCCCO	0	0	0	0	0	0
Cc1nc2cc(C(F)(F)F)ccc2n1C1CCN(Cc2nnnn2Cc2cccs2)CC1	0	0	0	-	-	0
CCN1CC=C(c2c[nH]c3ccccc23)CC1	0	99.5	0	0	0	0
CN1CCN(c2nccc3c2ncn3C)CC1	0	9.8	0	0	0	0
COc1ccc(C(=O)N2CCOCC2)cc1S(=O)(=O)N1CCC(C)CC1	40.2	0	0	-	0	0
O=c1[nH]c(=O)n(-c2cccc(Cl)c2)c(O)c1C=NCCN1CCCCC1	0	0	0	0	0	-
COc1ccccc1N1CCN(Cc2ccccc2Cl)CC1	0	0	0	0	0	0
Cc1onc(-c2ccccc2)c1C(=O)N1CCC2(CC1)OCCO2	0	0	0	0	0	0
CC(C)[C@@]1(NC(=O)[C@@H]2C[C@@H]3c4cccc5[nH]cc(c45)C[C@H]3N(C)C2)O[C@@]2(O)[C@@H]3CCCN3C(=O)[C@H](Cc3ccccc3)N2C1=O	96	0	0	0	0	-
SMILES	5HT1a ag	HTR1E agonist	5HT1E antag	S1P1 ag pot	S1P3 ag	5HT1a antag
CCCNC(=O)c1c(N)n(Cc2ccc3c(c2)OCO3)c2nc3ccccc3nc12	36.3	0	0	0	0	0
COc1ccccc1N1CCN(Cc2c(F)cccc2F)CC1	0	0	0	0	0	0
COc1cccc(N2CCN(Cc3ccc(Cl)cc3)CC2)c1	0	0	0	0	0	0
COc1ccc(Cn2c(N)c(C(=O)NCc3ccco3)c3nc4ccccc4nc32)cc1	0	0	0	0	7.5	0
Nc1c(C(=O)NCc2ccco2)c2nc3ccccc3nc2n1Cc1ccc(F)cc1	0	0	0	0	0	-
NC(=O)CSP(=O)(c1ccccc1)c1ccccc1	0	0	0	0	0	0
CCCCOC(=O)C1=C(N)OC2=C(C(=O)CCC2)[C@]12C(=O)N(C)c1ccccc12	0	0	0	0	0	0
CC(C)[C@@]1(NC(=O)[C@@H]2C=C3c4cccc5[nH]cc(c45)C[C@H]3N(C)C2)O[C@@]2(O)[C@@H]3CCCN3C(=O)[C@H](Cc3ccccc3)N2C1=O	113	9.1	0	0	0	-
COc1ccc(C2NCc3ccc4c(c3-n3cccc32)OCO4)cc1O (stereo unspecified)	0	0	30.6	0	0	64.9
CP(C)(=O)CCC(=O)O	0	0	0	0	0	0
CCCC(C)C1(CC)C(=O)NC(=Nc2ccc(F)cc2)NC1=O (stereo unspecified)	0	0	0	0	0	0
O=C(CCC(=O)N1CCC2(CC1)OCCO2)Nc1nnc(C(F)(F)F)s1	0	0	0	0	0	0
CCOc1ccc(-n2c(CC)nc3ccccc3c2=O)cc1	0	0	0	0	0	0
COc1cc2c(cc1OC)-c1c(OC)c(OC)cc3c1C(C2)N(C)CC3 (stereo unspecified)	0	25	0	0	0	0
COCCOC(=O)c1c(N)n(Cc2ccco2)c2nc3ccccc3nc12	0	0	0	0	0	-
Cn1ccnc1P(=S)(c1nccn1C)c1nccn1C	0	0	0	0	0	0
CCC(COC(=O)c1cc(OC)c(OC)c(OC)c1)(c1ccccc1)N(C)C (stereo unspecified)	0	0	0	0	0	-
Cc1nc2cc(C(F)(F)F)ccc2n1C1CCN(Cc2nnnn2Cc2ccc3c(c2)OCO3)CC1	0	0	37.5	0	0	0
CNCC(O)c1cccc(OC(=O)c2ccccc2C)c1 (stereo unspecified)	0	9.4	0	0	0	0
CCCCc1ccc2[nH]cc(CCN)c2c1	69	106	0	0	0	0
COc1cccc(N2CCN(Cc3cccc(Cl)c3)CC2)c1	0	0	34	0	0	0
O=C1CN=C(c2ccccc2)c2oc3ccc(Br)cc3c2N1	0	0	0	0	0	0
Cc1ccc2c(c1)C1CN(C)CCC1N2C(=O)c1ccc(Br)o1 (stereo unspecified)	0	0	0	-	-	59.6

Bioassay records from PubChem.
